Where “and” joins values, the source holds several entries; their conditions need not be identical. Identical values can stand only once. Entries after “also recorded” stand apart in the source; their conditions may differ. Bridge positions count the residues as written; N and C are the ends. Square brackets hold non-standard residues; d marks the D form. Peptide text beside a SMILES is read from it.
What was measured:
[1] = tested on: B16/F1 melanoma cells; experiment: Cellular internalization; assay type: cell-based, murine; settings: after 20 min of incubation at 25 °C, acid wash pH 4.5, n=3
Method in brief: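 Cells at 2.5×10^5/well were grown overnight at 37 °C and washed with binding medium (MEM, 25 mM HEPES pH 7.4, 0.2% BSA, 0.3 mM 1,10-phenanthroline). They were incubated at 25 °C with ~200,000 cpm HPLC-purified radiopeptide for 20–120 min (n=3). Membrane-bound activity was stripped with 40 mM sodium acetate pH 4.5/0.9% NaCl/0.2% BSA. Cells were lysed in 1 N NaOH for 5 min; both fractions were gamma-counted.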

[2] = tested on: B16/F1 melanoma-bearing C57 mice; experiment: Melanoma imaging by small animal SPECT/CT; assay type: in vivo, mouse; settings: 2 h post-injection of 7.4 MBq via tail vein
[3] = tested on: B16/F1 melanoma-bearing C57 mice; experiment: Biodistribution in B16/F1 melanoma-bearing C57 mice; assay type: in vivo, mouse
Method in brief: (§1)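 Female C57 mice bore subcutaneous right-flank tumours from 1×10^6 B16/F1 cells (~0.2 g at 10 days). Radiopeptide, 0.037 MBq in pH 7.4 saline, went in via tail vein. Groups of 4 were killed at 0.5, 2, 4 and 24 h; tumours and organs were weighed and gamma-counted. Blood was taken as 6.5% body weight. Blockade: co-injected 10 µg (6.1 nmol) unlabeled NDP-MSH, 2 h. Results as %ID/g or %ID, mean ± SD, n=4.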

[4] = as above; assay type: in vivo, mouse; settings: female, C57, mouse, iv, 0.037 MBq, total radioactivity
Method in brief: as §1

[5] = tested on: B16/F1 melanoma-bearing C57 mice; experiment: Urinary metabolites by radio-HPLC; assay type: in vivo, mouse; settings: urine at 2 h post-injection of ~3.7 MBq via tail vein
[6] = tested on: B16/F1 melanoma cells; experiment: Cellular efflux; assay type: cell-based, murine; settings: loaded 2 h at 25 °C, then 2 h of incubation in the culture medium
Method in brief: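 B16/F1 cells were seeded at 2.5×10^5/well and grown overnight at 37 °C. They were loaded with radiopeptide for 2 h at 25 °C and rinsed twice with ice-cold PBS. Release into culture medium was then monitored. At 20, 40, 60, 90 and 120 min, surface-bound and intracellular radioactivity were collected separately and gamma-counted.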

[7] = tested on: B16/F1 melanoma-bearing C57 mice; experiment: Effect of L-lysine co-injection on renal and tumor uptake; assay type: in vivo, mouse; settings: 2 h post-injection, 15 mg L-lysine
Method in brief: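 Groups of 4 tumour-bearing C57 mice received 0.037 MBq radiopeptide mixed with 15 mg L-lysine via injection. Mice were killed at 2 h, and tumours and organs were weighed and gamma-counted. Uptake with versus without L-lysine was compared by unpaired Student's t-test, significance p<0.05.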

Uptake ratio Tumor/Blood ([3]; 0.5 h post-injection): 0.91
Uptake ratio Tumor/Blood ([3]; 2 h post-injection, NDP blockade): 5.70
tissue uptake at 0.5 h ([4]; blood): 15.9 ± 3.97 %ID/g
tissue uptake at 2 h ([4]; blood): 0.44 ± 0.13 %ID/g
tissue uptake at 4 h ([4]; blood): 0.55 ± 0.41 %ID/g
tissue uptake at 24 h ([4]; blood): 0.4 ± 0.21 %ID/g
tissue uptake at 0.5 h ([4]; bone): 1.66 ± 0.1 %ID/g
tissue uptake at 2 h ([4]; bone): 0.46 ± 0.11 %ID/g
tissue uptake at 4 h ([4]; bone): 0.39 ± 0.12 %ID/g
tissue uptake at 24 h ([4]; bone): 0.23 ± 0.09 %ID/g
tissue uptake at 0.5 h ([4]; brain): 0.14 ± 0.04 %ID/g
tissue uptake at 2 h ([4]; brain): 0.03 ± 0.01 %ID/g
tissue uptake at 4 h ([4]; brain): 0.02 ± 0.01 %ID/g
tissue uptake at 24 h ([4]; brain): 0.03 ± 0.01 %ID/g
tissue uptake at 0.5 h ([4]; heart): 1.86 ± 0.21 %ID/g
tissue uptake at 2 h ([4]; heart): 0.29 ± 0.08 %ID/g
tissue uptake at 4 h ([4]; heart): 0.19 ± 0.05 %ID/g
tissue uptake at 24 h ([4]; heart): 0.12 ± 0.02 %ID/g
tissue uptake dose at 0.5 h ([4]; intestines): 1.73 ± 0.17 %ID
tissue uptake dose at 2 h ([4]; intestines): 0.84 ± 0.2 %ID
tissue uptake dose at 4 h ([4]; intestines): 0.72 ± 0.18 %ID
tissue uptake dose at 24 h ([4]; intestines): 0.48 ± 0.13 %ID
tissue uptake at 0.5 h ([4]; kidneys): 145 ± 24.6 %ID/g
tissue uptake at 2 h ([4]; kidneys): 135 ± 23.6 %ID/g
tissue uptake at 4 h ([4]; kidneys): 106 ± 27.7 %ID/g
tissue uptake at 24 h ([4]; kidneys): 46.8 ± 14.8 %ID/g
tissue uptake at 0.5 h ([4]; liver): 2.09 ± 0.04 %ID/g
tissue uptake at 2 h ([4]; liver): 1.62 ± 0.14 %ID/g
tissue uptake at 4 h ([4]; liver): 2.01 ± 0.39 %ID/g
tissue uptake at 24 h ([4]; liver): 1.03 ± 0.1 %ID/g
tissue uptake at 0.5 h ([4]; lung): 4.27 ± 0.27 %ID/g
tissue uptake at 2 h ([4]; lung): 0.51 ± 0.37 %ID/g
tissue uptake at 4 h ([4]; lung): 0.39 ± 0.24 %ID/g
tissue uptake at 24 h ([4]; lung): 0.23 ± 0.04 %ID/g
tissue uptake at 0.5 h ([4]; muscle): 0.8 ± 0.38 %ID/g
tissue uptake at 2 h ([4]; muscle): 0.15 ± 0.05 %ID/g
tissue uptake at 4 h ([4]; muscle): 0.07 ± 0.02 %ID/g
tissue uptake at 24 h ([4]; muscle): 0.52 ± 0.1 %ID/g
tissue uptake at 0.5 h ([4]; pancreas): 0.83 ± 0.4 %ID/g
tissue uptake at 2 h ([4]; pancreas): 0.11 ± 0.04 %ID/g
tissue uptake at 4 h ([4]; pancreas): 0.09 ± 0.05 %ID/g
tissue uptake at 24 h ([4]; pancreas): 0.13 ± 0.07 %ID/g
tissue uptake at 0.5 h ([4]; skin): 3.99 ± 0.42 %ID/g
tissue uptake at 2 h ([4]; skin): 0.5 ± 0.19 %ID/g
tissue uptake at 4 h ([4]; skin): 0.27 ± 0.13 %ID/g
tissue uptake at 24 h ([4]; skin): 1.01 ± 0.31 %ID/g
tissue uptake at 0.5 h ([4]; spleen): 1.04 ± 0.33 %ID/g
tissue uptake at 2 h ([4]; spleen): 0.48 ± 0.2 %ID/g
tissue uptake at 4 h ([4]; spleen): 0.47 ± 0.18 %ID/g
tissue uptake at 24 h ([4]; spleen): 0.19 ± 0.13 %ID/g
tissue uptake at 0.5 h ([4]; stomach): 1.87 ± 0.21 %ID/g
tissue uptake at 2 h ([4]; stomach): 0.67 ± 0.16 %ID/g
tissue uptake at 4 h ([4]; stomach): 0.7 ± 0.23 %ID/g
tissue uptake at 24 h ([4]; stomach): 0.21 ± 0.04 %ID/g
tissue to tissue ratio at 2 h ([4]; tumor / blood): 42.7
tissue to tissue ratio at 4 h ([4]; tumor / blood): 25.2
tissue to tissue ratio at 24 h ([4]; tumor / blood): 14.6
tissue to tissue ratio at 0.5 h ([4]; tumor / kidneys): 0.1
tissue to tissue ratio at 2 h ([4]; tumor / kidneys): 0.14
tissue to tissue ratio at 4 h ([4]; tumor / kidneys): 0.13
tissue to tissue ratio at 24 h ([4]; tumor / kidneys): 0.12
tissue to tissue ratio at 0.5 h ([4]; tumor / lung): 3.41
tissue to tissue ratio at 2 h ([4]; tumor / lung): 36.8
tissue to tissue ratio at 4 h ([4]; tumor / lung): 35.5
tissue to tissue ratio at 24 h ([4]; tumor / lung): 25.4
tissue uptake at 0.5 h ([4]; tumor): 14.6 ± 5.31 %ID/g
tissue uptake at 2 h ([4]; tumor): 18.8 ± 5.13 %ID/g
tissue uptake at 4 h ([4]; tumor): 13.8 ± 3.1 %ID/g
tissue uptake at 24 h ([4]; tumor): 5.84 ± 0.5 %ID/g
tissue to tissue ratio at 0.5 h ([4]; tumor/liver): 6.97
tissue to tissue ratio at 2 h ([4]; tumor/liver): 11.6
tissue to tissue ratio at 4 h ([4]; tumor/liver): 6.89
tissue to tissue ratio at 24 h ([4]; tumor/liver): 5.67
tissue to tissue ratio at 0.5 h ([4]; tumor/muscle): 18.2
tissue to tissue ratio at 2 h ([4]; tumor/muscle): 125
tissue to tissue ratio at 4 h ([4]; tumor/muscle): 198
tissue to tissue ratio at 24 h ([4]; tumor/muscle): 11.2
dose excreted at 0.5 h ([4]; urine): 28.6 ± 8.85%
dose excreted at 2 h ([4]; urine): 54.8 ± 5.65%
dose excreted at 4 h ([4]; urine): 61.2 ± 5.56%
dose excreted at 24 h ([4]; urine): 82.2 ± 4.69%
Remained intact in the urine [5]: Approximately 70%
Transformed to a more hydrophobic compound in the urine [5]: 30%
Reduction of renal uptake by L-lysine co-injection ([7]; versus without L-lysine): 55% and 40–50%
Structure (SMILES): CC(C)[C@H](NC(=O)[C@@H]1CCCN1C(=O)[C@H](CCCNC(=N)N)NC(=O)[C@H](CS)NC(=O)[C@H](Cc1c[nH]c2ccccc12)NC(=O)[C@H](CCCNC(=N)N)NC(=O)[C@@H](Cc1ccccc1)NC(=O)[C@H](Cc1c[nH]cn1)NC(=O)[C@H](CCC(=O)O)NC(=O)[C@H](CS)NC(=O)[C@H](CS)NC(=O)[C@H](CCCCN)NC(=O)[C@@H]1CC(=O)N[C@@H](CCCNC(=N)N)C(=O)N[C@@H]([C@@H](C)O)C(=O)N[C@@H](CC(=O)O)C(=O)N[C@H](Cc2ccc(O)cc2)C(=O)N1)C(N)=O [^99mTc-RTD-Lys-(Arg^11)CCMSH, metal not drawn] (RTD[dY]DKCCEH[dF]RWCRPV-NH2; lactam N-5)
Activity internalized in the cells [1]: Approximately 71%
Visualization of flank B16/F1 melanoma lesions by SPECT/CT [2]: clearly visualized
Activity remained inside the cells (cellular efflux) [6]: 75%
Effect of L-lysine co-injection on tumor uptake ([7]; p>0.05): didn't affect the tumor uptake; also recorded: without affecting their tumor uptake
